Columns and labels:
[1] = molecular target: Replicase polyprotein 1ab (Severe acute respiratory syndrome coronavirus 2) (UniProt P0DTD1); assay: Inhibition of recombinant SARS-CoV-2 3CLpro expressed in Escherichia coli NiCo21(DE3) assessed as residual activity at 500 uM using DABCYL-KTSAVLQSGFRKME-EDANS as substrate preincubated for 30 mins in presence of 1mM DTT followed by substrate addition and measured by FRET assay relative to control
In short: (§1)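 Kinetic fluorescence read-out of cleavage of a FRET substrate carrying a DABCYL–EDANS pair. Compounds were tested at 500–625 μM, and <50% residual activity was taken as the activity threshold. To exclude false positives, absorbance at the excitation and emission wavelengths and autofluorescence of the compounds were measured.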

[2] = system: Mycobacterium tuberculosis; assay: Inhibition of Mycobacterium tuberculosis MetAP1a assessed as residual activity at 625 uM using L-methionine 7-amido-4-methylcoumarin as fluorogenic substrate and measured by fluorescence based assay
In short: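 Kinetic fluorescence assay in which the enzyme hydrolyses L-methionine 7-amido-4-methylcoumarin to fluorescent 7-amino-4-methylcoumarin. Compounds were tested at 500–625 μM, and activity was called at <50% residual activity. Spectral interference was checked by measuring absorbance at the excitation and emission wavelengths and compound autofluorescence.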

[3] = Redox activity of compound assessed as redox index at 100 uM in presence of 1 mM DTT measured by HRP-PR assay; format: physicochemical
In short: (§2)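 H2O2 from redox cycling, with or without DTT, detected with horseradish peroxidase-phenol red (HRP-PR).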

[4] = molecular target: UDP-N-acetylglucosamine 1-carboxyvinyltransferase (Escherichia coli K-12) (UniProt P0A749); assay: Inhibition of recombinant Escherichia coli MurA assessed as residual activity at 500 uM using UDP-N-acetylglucosamine as substrate preincubated for 30 mins followed by substrate addition and measured by malachite green based colorimetric assay relative to control
Chain of UDP-N-acetylglucosamine 1-carboxyvinyltransferase (Escherichia coli K-12) (P0A749 whole entry): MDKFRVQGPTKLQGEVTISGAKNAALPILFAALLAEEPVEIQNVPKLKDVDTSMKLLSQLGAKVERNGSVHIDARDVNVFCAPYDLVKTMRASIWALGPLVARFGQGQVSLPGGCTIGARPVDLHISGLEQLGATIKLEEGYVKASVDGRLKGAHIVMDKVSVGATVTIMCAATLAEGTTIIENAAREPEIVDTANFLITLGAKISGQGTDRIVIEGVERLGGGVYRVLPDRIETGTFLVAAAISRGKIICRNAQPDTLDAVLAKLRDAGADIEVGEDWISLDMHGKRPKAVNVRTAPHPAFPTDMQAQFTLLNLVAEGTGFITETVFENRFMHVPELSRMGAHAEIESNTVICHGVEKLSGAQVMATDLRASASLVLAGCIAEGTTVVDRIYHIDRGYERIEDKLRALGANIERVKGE
In short: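 E. coli MurA at 500–625 μM with 30 min preincubation before substrate addition. Malachite green colorimetric read-out. Activity threshold was <50% residual activity.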

[5] = Redox activity of compound assessed as redox index at 10 uM measured by resazurin assay; format: physicochemical
In short: (§3)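 Free radicals formed by redox cycling with DTT detected with resazurin by fluorimetric read-out. Spectral interference checked.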

[6] = Thiol reactivity of compound measured by TNB2- assay; format: physicochemical
In short: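 Reactivity toward the thiol surrogate TNB2– in a nonproteinaceous setting without TCEP. Reversibility tested by adding TCEP and checking that absorbance was restored.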

[7] = molecular target: Replicase polyprotein 1ab (Severe acute respiratory syndrome coronavirus 2) (UniProt P0DTD1); assay: Inhibition of recombinant SARS-CoV-2 3CLpro expressed in Escherichia coli NiCo21(DE3) assessed as residual activity at 500 uM using DABCYL-KTSAVLQSGFRKME-EDANS as substrate preincubated for 30 mins followed by substrate addition and measured by FRET assay relative to control; in short: as §1
[8] = molecular target: UDP-N-acetylglucosamine 1-carboxyvinyltransferase (Escherichia coli K-12) (UniProt P0A749); assay: Inhibition of recombinant Escherichia coli MurA assessed as residual activity at 500 uM using UDP-N-acetylglucosamine as substrate preincubated for 30 mins in presence of 1 mM DTT followed by substrate addition and measured by malachite green based colorimetric assay relative to control
[9] = molecular target: UDP-N-acetylglucosamine 1-carboxyvinyltransferase (Escherichia coli K-12) (UniProt P0A749); assay: Inhibition of recombinant Escherichia coli MurA assessed as residual activity at 500 uM using UDP-N-acetylglucosamine as substrate and measured by malachite green based colorimetric assay relative to control
In short: (§4)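 Screened at 500–625 μM with malachite green colorimetric read-out. Activity threshold was <50% residual activity.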

[10] = Redox activity of compound assessed as redox index at 1 uM measured by resazurin assay; format: physicochemical; in short: as §3
[11] = Redox activity of compound assessed as redox index at 100 uM measured by HRP-PR assay; format: physicochemical; in short: as §2
[12] = molecular target: D-alanine--D-alanine ligase B (Escherichia coli K-12) (UniProt P07862); assay: Inhibition of recombinant Escherichia coli DdlB assessed as residual activity at 500 uM using D-alanine as substrate incubated for 20 mins and measured by malachite green based colorimetric assay relative to control; in short: as §4
[13] = Redox activity of compound assessed as redox index at 100 uM in presence of 100 uM TCEP measured by H2DCFDA assay; format: physicochemical
In short: (§5)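 Reactive oxygen species, with or without the reducing agent TCEP, detected with the fluorescent probe H2DCFDA. Compound spectral interference (autofluorescence) checked under the assay conditions.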

[14] = Redox activity of compound assessed as redox index at 100 uM measured by H2DCFDA assay; format: physicochemical; in short: as §5
[15] = Aqueous stability of the compound at pH 7.4 measured after 60 mins by spectrophotometric analysis; format: physicochemical; details: buffer, pH 7.4, 1 h
In short: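 Followed by spectrophotometry as changes in the compound absorption spectrum over time in 50 mM Tris-HCl pH 7.4, 0.5 mM EDTA, read after 60 min in 96-well microplate format. Compounds with low absorbance were not evaluated.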

Structure (SMILES)	Activity [1]	Activity [2]	Activity_index [3]	Activity [4]	Activity_index [5]	Activity [6]	Activity [7]	Activity [8]	Activity [9]	Activity_index [10]	Activity_index [11]	Activity [12]	Activity_index [13]	Activity_index [14]	Stability [15]
Brc1cnc(Br)s1	79.9%	71.7%	1	0%	0.9	Active	17.1%	99%	13.1%	0.9	1	91%	1	0.7	
Cc1cnc(Br)s1	79.1%	116%	1	8.2%	1	Active	19.8%	105%	45.2%	0.9	1	77%	0.9	0.9	
Nc1nccs1 [AMINOTHIAZOLE]	82.5%	94.6%	1	39.7%	0.9		86.1%	105%	88%	0.9	1	95%	0.9	0.8	Stable
CCOC(=O)c1csc(Br)n1	80.7%	90.8%	1	84%	1		71.7%	100%	89.8%	0.9	1	97%	0.9	1	Stable
Brc1nncs1	78.3%	106%	1	143%	0.9	Active	5.1%	114%	47%	0.9	1	93%	1.2	1	
COC(=O)C(=O)Nc1ncc(Br)s1	66.2%	156%	1	37.2%	1.1		89.5%	112%	81.7%	0.9	1	94%	0.8	0.8	Unstable
Cc1nc(C(=O)O)cs1	78.7%	73.9%	1	1.6%	1		3.4%	105%	7.2%	0.9	1	92%	1.6	0.9	Stable
N#Cc1cnc(NC(=O)CC(=O)O)s1	79.7%	146%	1	20.3%	1		93.5%	109%	72.3%	0.9	1	96%	0.8	0.7	Stable
Fc1ccc(-c2csc(Br)n2)cc1F	78.9%	84.4%	1	12%	0.9		85.1%	81.9%	89.1%	0.9	1	136%	0.9	0.8	Unstable
NCCc1cn(Cc2cscn2)nn1	87.4%	94%	1	0%	0.9	Active	87.2%	110%	28.1%	1	0.9	82%	1.5	1.2	
Nc1nc(C(=O)O)cs1	84.9%	155%	1	0%	1.1	Active	14.2%	107%	1.6%	1	1	96%	1.6	2.1	
CCOC(=O)Cc1csc(N)n1	82.1%	132%	1	66.3%	1		103%	88.1%	85.5%	0.9	1	94%	1	1.2	Stable
Cc1nnc(N)s1	81.9%	114%	1	89.5%	0.9		121%	99.4%	92.9%	0.9	1	98%	1	1	Stable
COC(=O)c1csc(Br)n1	68.6%	88.2%	1	117%	0.8		73.7%	104%	106%	1.4	1	95%	0.9	0.8	Stable
O=C(O)c1csc(-c2ccncc2)n1	94.4%	93.4%	1	90.4%	1		98%	106%	103%	1	1	96%	1.1	1	Stable
Cc1csc(N)n1	82.4%	123%	1	93.3%	1		96.7%	102%	99.3%	0.9	1	90%	0.8	1	Stable
O=C(O)c1scnc1Br	80.1%	122%	1	83.1%	0.9		135%	111%	99.5%	0.9	1	96%	1.1	1.1	Stable

— ChEMBL document CHEMBL5104216, “Fragment-Sized Thiazoles in Fragment-Based Drug Discovery Campaigns: Friend or Foe?” (ACS Med Chem Lett, 2022)
